The source made the active and inactive calls. No cut-off for these calls is given here.
What was measured:
HeLa [1] = experiment: Induction of apoptosis in human HeLa cells assessed as necrotic cells at 1 uM after 8 hrs by annexin-V FITC/propidium iodide staining based flow cytometric analysis relative to control; type: functional
Outline: (§1)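 Cells were grown in DMEM with 10% heat-inactivated FBS at 37 °C and 5% CO₂, then plated at 500,000 cells/well in 24-well plates. They were treated from a DMSO stock (DMSO ≤0.1%) for 8, 12 or 16 h. After a PBS wash, cells were resuspended in binding buffer (10 mM HEPES pH 7.4, 2.5 mM CaCl₂, 140 mM NaCl, 0.1% BSA), stained 40 min with FITC-annexin V, then with PI, and run on the flow cytometer immediately. Values are the mean of three independent experiments.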

MCF7 [2] = experiment: Induction of ERK/MAPK signal transduction pathway in human MCF7 cells assessed as increase in p53 expression; type: cell-based
HeLa [3] = experiment: Induction of ROS generation in human HeLa cells at 5 uM after 4 to 8 hrs in presence of NAC by DCFH-DA staining-based fluorescence spectrophotometric analysis; type: functional, cell-based
Outline: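 DCFH-DA ROS: HeLa or MCF-7 cells at 2×10^6/well cultured 12 h, treated 4 or 8 h; t-BHP (10 μM) is the positive control. DCFH-DA 10 μM added for 10 min at 37 °C, cells washed twice with PBS. Fluorescence read at ex 485/em 520 nm. For the NAC arm, NAC (5 mM) is added to the medium before treatment.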

HeLa [4] = experiment: Induction of caspase-dependent apoptosis in human HeLa cells assessed as activation of caspase-8 at 1 to 3 uM after 24 hrs by Western blot analysis; type: functional, cell-based
Outline: (§2)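 Cells were treated at 1, 3 and 5 µM for 24 h at 37 °C. Lysis was in ice-cold Triton X-100 buffer with protease and phosphatase inhibitors; nuclear proteins were extracted separately. Protein was quantified by BCA. Lysates were separated by electrophoresis, transferred to nitrocellulose and blocked in non-fat milk for 1 h. Primary antibody was applied overnight at 4 °C and secondary for 1 h at 28 °C. Detection was by enhanced chemiluminescence.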

HeLa [5] = experiment: Induction of caspase-dependent apoptosis in human HeLa cells assessed as activation of caspase-9 at 1 to 3 uM after 24 hrs by Western blot analysis; type: functional, cell-based; outline: as §2
HeLa [6] = experiment: Induction of apoptosis in human HeLa cells assessed as late apoptotic cells at 1 uM after 8 hrs by annexin-V FITC/propidium iodide staining based flow cytometric analysis relative to control; type: functional; outline: as §1
HeLa [7] = experiment: Induction of nitric oxide production in human HeLa cells measured over 8 hrs by Griess reaction based assay; type: functional, cell-based
Outline: (§3)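 Cells seeded at 2×10^6 cells/well for 12 h, then exposed to 1, 5 and 10 μM compound for 8 h at 37 °C. Culture supernatant mixed with Griess reagent (0.002% N-1-naphthyl-ethylenediamine dihydrochloride, 0.5% sulfanilic acid, 14% glacial acetic acid). Nitrite read by absorbance at 550 nm and compared with vehicle group.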

HeLa [8] = experiment: Induction of apoptosis in human HeLa cells assessed as change in Bid level at 1 to 3 uM after 24 hrs by Western blot analysis; type: functional, cell-based; outline: as §2
MCF7 [9] = experiment: Induction of nitric oxide production in human MCF7 cells at 1 uM measured over 8 hrs by Griess reaction based assay relative to control; type: functional; outline: as §3
HeLa [10] = experiment: Induction of apoptosis in human HeLa cells assessed as viable cells at 1 uM after 16 hrs by annexin-V FITC/propidium iodide staining based flow cytometric analysis relative to control; type: functional; settings: read-out: Activity; outline: as §1
MCF7 [11] = experiment: Induction of apoptosis in human MCF7 cells assessed as necrotic cells at 1 uM after 8 hrs by annexin-V FITC/propidium iodide staining based flow cytometric analysis relative to control; type: functional; outline: as §1
MCF7 [12] = experiment: Induction of apoptosis in human MCF7 cells assessed as viable cells at 1 uM after 16 hrs by annexin-V FITC/propidium iodide staining based flow cytometric analysis relative to control; type: functional; settings: MCF7, 16 h, read-out: Activity; outline: as §1
SCC-25 = experiment: Cytotoxicity against human SCC25 cells assessed as reduction in cell viability after 4 hrs by MTT assay; type: functional, cell-based
HeLa [13] = experiment: Induction of cell cycle arrest in human HeLa cells at 1 uM after 16 hrs by propidium iodide/RNase A staining based FACS analysis; type: functional
Outline: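 Cells were seeded at 1 million cells/mL in 24-well plates and grown to 70% confluence. They were exposed at 1 µM for 16 h, washed in cold PBS, fixed in absolute ethanol and stored at −20 °C. Staining was with RNase A (20 µg/mL final) and PI (50 µg/mL final) for 30 min at 37 °C in the dark. Results are given as the percentage of cells in each cell-cycle phase by FACS.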

HeLa [14] = experiment: Induction of apoptosis in human HeLa cells assessed as viable cells at 1 uM after 8 hrs by annexin-V FITC/propidium iodide staining based flow cytometric analysis relative to control; type: functional; settings: read-out: Activity; outline: as §1
HeLa [15] = experiment: Cytotoxicity against human HeLa cells assessed as reduction in cell viability after 4 hrs by MTT assay; type: functional, cell-based
Outline: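 MTT: 10,000–20,000 cells/well attached for 16 h, then washed twice with serum-free RPMI. Treated with 1–200 µM for 4 h, 3 parallel runs per concentration. MTT added for 2 h; medium partly removed and isopropanol added. A590 read. Viability = (A treated − A doxorubicin)/(A medium − A doxorubicin)×100. Mean of three experiments, triplicate wells each.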

[16] = target: c-Jun N-terminal kinase, JNK (Homo sapiens) (UniProt P45983+P53779+P45984); experiment: Activation of JNK phosphorylation in human HeLa cells assessed as increase in ratio of phosphorylated JNK to total JNK level at 5 uM by ELISA; type: cell-based
Outline: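 Cell-based ELISA: HeLa or MCF-7 cells (20×10^3/well) grown overnight at 37 °C, 5% CO2, treated with 5 μM, then fixed and blocked. Probed with rabbit anti-total and anti-phospho P38, JNK or ERK1/2 (1:100), then HRP anti-rabbit IgG. Result is the phospho/total ratio; inhibitor arms use […], […] or SP600125. n=3.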

MCF7 [17] = experiment: Induction of apoptosis in human MCF7 cells assessed as late apoptotic cells at 1 uM after 8 hrs by annexin-V FITC/propidium iodide staining based flow cytometric analysis relative to control; type: functional; outline: as §1
HeLa [18] = experiment: Effect on mitochondrial membrane potential in human HeLa cells assessed as shift change at 5 uM measured over 4 hrs by Rhodamine 123 dye-based fluorescence assay; type: functional, cell-based
Outline: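 Mitochondrial potential: HeLa or MCF-7 cells treated with 5 µM (final) for 1, 2, 4 and 8 h. Rhodamine 123 added, cells incubated 30 min at 37 °C, washed with PBS, and analysed by flow cytometry. Fluorescence histogram shift is compared with control.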

[19] = target: Mitogen-activated protein kinase; ERK1/ERK2 (Homo sapiens) (UniProt P27361+P28482); experiment: Induction of ERK/MAPK signal transduction pathway in human MCF7 cells assessed as increase ERK1/2 translocation; type: cell-based
MCF7 [20] = experiment: Induction of apoptosis in human MCF7 cells assessed as necrotic cells at 1 uM after 12 hrs by annexin-V FITC/propidium iodide staining based flow cytometric analysis relative to control; type: functional; outline: as §1

Sequence of Mitogen-activated protein kinase; ERK1/ERK2 (Homo sapiens) (P27361 whole entry, looked up): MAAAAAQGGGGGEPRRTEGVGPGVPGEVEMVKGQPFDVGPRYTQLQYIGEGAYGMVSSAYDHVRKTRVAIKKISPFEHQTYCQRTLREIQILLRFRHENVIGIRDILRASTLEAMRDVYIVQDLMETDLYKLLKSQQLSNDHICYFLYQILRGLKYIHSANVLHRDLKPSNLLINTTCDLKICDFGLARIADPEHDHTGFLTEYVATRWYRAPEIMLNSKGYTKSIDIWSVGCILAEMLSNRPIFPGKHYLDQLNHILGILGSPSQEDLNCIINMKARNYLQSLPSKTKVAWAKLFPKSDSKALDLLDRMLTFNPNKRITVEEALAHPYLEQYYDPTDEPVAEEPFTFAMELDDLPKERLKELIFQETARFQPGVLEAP
Sequence of Mitogen-activated protein kinase; ERK1/ERK2 (Homo sapiens) (P28482 whole entry, looked up): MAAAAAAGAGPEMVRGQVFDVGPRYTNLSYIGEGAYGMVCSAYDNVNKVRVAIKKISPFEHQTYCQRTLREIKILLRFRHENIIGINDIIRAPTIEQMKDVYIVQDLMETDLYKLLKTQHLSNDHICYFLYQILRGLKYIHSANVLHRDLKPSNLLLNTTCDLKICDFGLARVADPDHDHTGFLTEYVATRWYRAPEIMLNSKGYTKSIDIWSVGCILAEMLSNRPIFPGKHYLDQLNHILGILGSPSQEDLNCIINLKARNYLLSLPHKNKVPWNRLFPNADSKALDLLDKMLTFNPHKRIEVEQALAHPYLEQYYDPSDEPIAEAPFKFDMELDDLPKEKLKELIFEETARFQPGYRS

Activity [16]: Active
Activity [19]: Active
SMILES: Cn1cc(/C=N\NC(=O)c2cn(C)c3ccc(Br)cc23)c2ccccc21
Activity (HeLa [1]): 0.57%
Activity (MCF7 [2]): Active
Activity (HeLa [3]): inactive
Activity (HeLa [4]): inactive
Activity (HeLa [5]): inactive
Activity (HeLa [6]): 11.5%
Activity (HeLa [7]): Dose-dependent effect
Activity (HeLa [8]): inactive
Activity (MCF7 [9]): 32.1%
viability at 1 µM (HeLa [10]): 14.3%
Activity (MCF7 [11]): 0.33%
viability at 1 µM (MCF7 [12]): 20.4%
Activity (SCC-25): Dose-dependent effect
IC50 (SCC-25; SCC-25, 4 h): 10.1 µM
Activity (HeLa [13]): inactive
viability at 1 µM (HeLa [14]): 68.8%
Activity (HeLa [15]): Dose-dependent effect
IC50 (HeLa [15]; Homo sapiens, HeLa, 4 h, read-out: IC50): 1.69 µM
Activity (MCF7 [17]): 4.01%
Activity (HeLa [18]): Active
Activity (MCF7 [20]): 2.61%

Source: ChEMBL document CHEMBL4316598, “Synthesis, antiproliferative and apoptosis induction potential activities of novel bis(indolyl)hydrazide-hydrazone derivatives” (Bioorg Med Chem, 2019)
